Experimental data gathered from unrelated publications.
Compare with care: the assays were run in different laboratories.
Effect on: cell growth or viability

CC[C@H](C)C(=O)O[C@H]1C[C@H](O)C=C2C=C[C@H](C)[C@H](CC[C@@H](O)C[C@@H](O)CC(=O)O)[C@H]21
IC50 (HCT-116; SRB; 72 h): 3.52 µM

COC(=O)[C@]1(O)C[C@@H](O)[C@@H](O)[C@H](OC(=O)/C=C/c2ccc(O)c(O)c2)C1
IC50 (HCT-116; WST-1): 30.8 µM

COc1cc2c(OC)nc3c4cc5c(cc4cc(OC(C)=O)c3c2cc1OC)OCO5
GI50 (HCT-116; MTT): 1.3 µM

COc1ccc(S(=O)(=O)ON=C2C=C(C)C(=O)C(C)=C2)cc1
CC50 (HCT-116): 7.4 µM

C/C=C(/C)C(=O)O[C@@H]1[C@H](OC(C)=O)c2c(ccc3ccc(=O)oc23)OC1(C)C
IC50 (HCT-116; WST-1): 55.8 µM

COC(=O)c1c(C)ncn1CC(c1c[nH]c2cc(Br)ccc12)c1c[nH]c2cc(Br)ccc12
CC50 (DH82; MTS; 24 h): > 20 µM

COc1cc2c(OC)nc3c4cc5c(cc4cc(OCCN4CCC(N6CCCCC6)CC4)c3c2cc1OC)OCO5
GI50 (HCT-116; MTT): 11 µM

CCOC(=O)c1c(C)ncn1CC(c1cn(C)c2ccc([N+](=O)[O-])cc12)c1cn(C)c2ccc([N+](=O)[O-])cc12
CC50 (DH82; MTS; 24 h): > 20 µM

CC(=O)OC1c2c(ccc3ccc(=O)oc23)OC(C)(C)C1OC(=O)C(C)(O)C(C)O (centres unmarked)
IC50 (HCT-116; WST-1): 16.1 µM

CCc1ncn(CC(c2c[nH]c3ccc(C)cc23)c2c[nH]c3ccc(C)cc23)c1C(=O)OC
CC50 (DH82; MTS; 24 h): > 20 µM

O=c1[nH]cc(F)c(=O)[nH]1
CC50 (AGS; crystal violet; 72 h): 769 µM
